# Source: PubChem BioAssay
# Compounds with a hit are over-represented: about 1% of the library has one in this group of screens.
# eIF2B yeast act – modulators of yeast eIF2B activity | S. cerevisiae eIF2B-epsilon R284H, GCN4-lacZ luminescence | inhibition, % at 25 µM (by protocol) | 0.91% of 27,000 active | AID 688;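 active = mutant luminescence inhibited past about 50% while wild type luminescence and mutant growth stay under set limits, limit read from the data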
#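 System: Yeast eIF2B-epsilon R284H mutant carrying GCN4–beta-galactosidase fusion | Read-out basis: Percent inhibition, luminescence and growth | Compound: 25 µM single dose | Times: 16 h at 30 °C exposure | Measured by: Luminescence and A595 | Buffer or medium: YPD medium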
# Yeast growth tox – Inhibits yeast growth, turbidity readout; growth inhibition, % at 25 µM (by protocol); 0.3% of 30,000 active; S. cerevisiae wild-type growth, A595 turbidity, 16 h;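 active = mutant and wild-type yeast strains alike exhibit over 30% growth inhibition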;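 also: 0% = untreated cell controls and 100% = YPD media blanks without cells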
#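 Schedule: 16 h growth with compound, 30 °C. System: yeast, wild-type or eIF2Bepsilon-R284H mutant. Doses: one dose, 25 µM compound[…]. Buffer or medium: YPD. Signal: turbidity measured as absorbance at 595 nm. Read-out basis: growth inhibition (%) versus cell controls and blanks.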
# Starred values were filed as active, the others as inactive; · = no result given.
SMILES,eIF2B yeast act,Yeast growth tox
CCn1c(SCC(=O)Nc2ccc(C)cc2)nnc1-c1ccc(O)cc1,16,-12
CC1(C)Cc2c(c(=S)nc(-c3ccccc3)n2CCOCCO)CO1,51*,-7
CCC(=O)Nc1c2c(nn1-c1ccc(C)cc1C)CSC2,52*,8
COC(=O)c1ccc(C(=O)OC)c(NC(=O)c2oc(C)nc2C)c1,27,2
CC(C)(C)C(=O)C(Cc1ccccc1)n1cncn1 (stereo not drawn),26,62*
COc1ccc(CCNC(=O)c2ccc(N3CCCC3=O)cc2)cc1OC,56*,-10
CCOC(=O)Cn1c2ccc(OC)cc2c2nc3ccccc3nc21,33,-6
O=C(O)c1c[nH]c2ccc(S(=O)(=O)N3CCN(c4ccc(F)cc4)CC3)cc2c1=O,10,18
CN1C(=O)NC2(O)C(=O)c3ccccc3C12O (stereo not drawn),·,8
COC(=O)C1(Cc2ccccc2)NC(c2ccccc2C)C2C(=O)N(c3ccc4c(c3)OCO4)C(=O)C21 (stereo not drawn),22,-18
COc1ccc(C(=O)COC(=O)CN2C(=O)NC(C)(C)C2=O)cc1OC,60*,-6
COc1ccc(/C=N/N=C2/NC(=O)C(c3ccccc3)(c3ccccc3)S2)cc1,27,-6
N#Cc1ccc(-c2ccco2)nc1SCc1ccccc1,19,-12
COc1ccccc1NC(=O)CN(c1ccc(C)cc1)S(=O)(=O)c1c(C)n[nH]c1C,19,21
O=C(CCS(=O)CCC(=O)NCc1ccccc1)NCc1ccccc1,55*,-11
COc1ccc(C(=O)COC(=O)c2ccc(OC)c(OC)c2)cc1OC,30,-17
CC(C)(C)Nc1nc2nonc2nc1NC(C)(C)C,·,12
C=CCN(C(=O)CCC(=O)O)C1CC(=O)N(c2ccc(OC)cc2)C1=O (stereo not drawn),50*,·
O=C(Nc1ccccn1)c1cc2ccccc2o1,57*,·
Cc1ccc(NC(=O)c2cc(NC(=O)C3CC=CCC3C(=O)O)ccc2N2CCOCC2)cc1Cl (stereo not drawn),26,16
c1ccc2oc(CCc3nc4ccccc4o3)nc2c1,18,13
CC1Cc2ccccc2N1C(=O)c1cc2c(=O)n3ccccc3nc2n1C (stereo not drawn),-5,-2
CC1(C)C(=O)OC(c2c(F)c(F)c(F)c(F)c2F)C2(CCCCC2)C1=O (stereo not drawn),4,-10
C=CCOC(=O)C1=C(C)Nc2ncnn2C1c1cccs1 (stereo not drawn),23,29
COc1ccc(-c2cc3nc(C)cc(N)n3n2)cc1,82*,-14
SMILES,eIF2B yeast act,Yeast growth tox
Cc1ccc(C)c(N2CCN(S(=O)(=O)c3ccc4[nH]c(=O)c(=O)[nH]c4c3)CC2)c1,57*,9
Cn1c(=O)[nH]c(=O)c2c1nc(Br)n2Cc1ccccc1Cl,9,10
CCOCC(=O)Nc1cccc(NC(C)=O)c1,72*,0
CCc1c(C)nc2cc(-c3cc(OC)cc(OC)c3)nn2c1N1CCN(CCN2CCOCC2)CC1,·,-2
CCOC(=O)C1CCN(C(=O)C2CC(=O)N(c3ccc(C)cc3)C2)CC1 (stereo not drawn),-10,-8
Cc1cc(C(=O)O)c(CSCc2cc(C(=O)O)oc2C)o1,24,14
CCc1ccc2c(c1)C1(NN=C(c3ccc(C)cc3)S1)C(=O)N2 (stereo not drawn),60*,·
O=C1CC(N2CCN(c3ccc(F)cc3)CC2)C(=O)N1Cc1cccs1 (stereo not drawn),5,2
O=C(NCCN=C1NS(=O)(=O)c2ccccc21)c1ccncc1,11,8
CN(C)CCCN1C(=O)C(O)=C(C(=O)c2cccs2)C1c1ccccn1 (stereo not drawn),44,2
Cc1ccc(C)c(N=C2CCCN2Cc2ccccc2)c1C#N,57*,·
CN(C(=O)Cc1ccccc1)n1cnnc1,-8,-7
COC(=O)c1nn(-c2ccc3c(c2)CCN3C(C)=O)cc1O,77*,-9
Cc1ccc(-c2cc(-c3ccccc3Cl)[nH]n2)c(O)c1,30,64*
COc1ccc(S(=O)(=O)N2CCC(C(=O)NCc3ccccn3)CC2)cc1Cl,-9,-3
CCOc1ncccc1C(=O)OCc1cc(=O)n2c(n1)sc1ccccc12,2,-16
CCNc1nc(NC(C)C)nc(N(C#N)CCOc2ccc(Cl)cc2Cl)n1,-24,-14
CCOC(=O)c1ccoc1CSCc1ccc(C(=O)OC)o1,19,28
O=C(NC(Cc1ccccc1)C(=O)OCC(=O)N1CCc2ccccc21)c1ccco1 (stereo not drawn),52*,-19
N#C/C(=C/c1ccc(N2CCCCC2)o1)c1cccc(F)c1,·,13
CN1CCN(C2=Cc3ccccc3Sc3cc(F)c(F)cc32)CC1,75,94*
COC(=O)c1ccc(C(=O)OC)c(NC(=O)CSc2nc(-c3ccco3)cc(C(F)(F)F)n2)c1,18,0
Cc1cccc(N(CC(O)CON=C2c3ccccc3-c3ccccc32)S(C)(=O)=O)c1 (stereo not drawn),18,19
O=C(OCCn1cncn1)c1cc2ccccc2oc1=O,59*,-5
CN(Cc1ccccc1)C1CC(=O)N(c2ccc(C(=O)O)cc2)C1=O (stereo not drawn),-7,-1
SMILES,eIF2B yeast act,Yeast growth tox
CCN(CC)c1ccc(-c2nc3cnccc3n2C)cc1,4,-6
CCCOc1ccc(/C(O)=C2/C(=O)C(=O)N(CCCN3CCOCC3)C2c2ccncc2)cc1 (stereo not drawn),24,-2
CCOC(=O)c1c(NC(=O)CSc2nc3c(c(=O)n(C)c(=O)n3C)n2CC)sc(C)c1C,7,-41
Cn1c(/C(C#N)=C(\O)CN2CCN(Cc3ccccc3)CC2)nc2ccccc21,64*,-15
CSCC[C@H](NC(=O)OC(C)(C)C)c1nnc(SCC(=O)Nc2ccc(C)cc2C)o1,·,-8
O=C1c2ccccc2C(=O)C1c1ccncc1,67*,20
CCc1ccc(C(=O)/C=C/c2ccc([N+](=O)[O-])o2)cc1,·,66*
COc1ccccc1-n1nc(C(=O)Nc2ccc3c(c2)OCO3)c2ccccc2c1=O,50*,-13
CCC(=O)N(Cc1cc(=O)[nH]c2ccccc12)c1cccc(C)c1,51*,-20
Cc1ccn(C(=O)c2cc3ccccc3oc2=O)n1,18,3
Cc1[nH]c(=O)c(C#N)c2c1CSC(C)(C)C2,44,5
Cc1cccc(-c2c3c(=O)n(C)c(=O)n(C)c3c3cccnn23)c1,29,2
Cc1ccc(C2CC(c3cccs3)=NN2C(=O)c2ccc(Br)o2)cc1 (stereo not drawn),22,4
Cc1nc2ccccc2n1CCC(=O)Nc1cccc(F)c1,24,3
O=C1CC(O)(C(F)(F)F)Oc2c1ccc1ccccc21 (stereo not drawn),46,2
O=C(c1ccc(Br)o1)N1CCCc2ccccc21,53*,-17
Cc1ccc(C)c(N(C)S(=O)(=O)c2cccc3nsnc23)c1,3,0
CC(=O)C(Sc1nc(-c2ccco2)nc2c1c(=O)n(C)c(=O)n2C)C(=O)N(C)C (stereo not drawn),27,18
Cc1oc2nc(SCC(=O)NC3CCCCC3)nc(N)c2c1C,16,25
COc1cccc(N(CC(=O)NCCSc2ccc(Cl)cc2)S(C)(=O)=O)c1,19,8
COCCN1CCN(c2cc(-c3ccccc3)nc3cc(-c4cccc(F)c4)nn23)CC1,·,74*
Cc1ccc(S(=O)(=O)Oc2ccc(C(c3c(C)[nH][nH]c3=O)c3c(C)[nH][nH]c3=O)cc2)cc1,20,30
O=c1ccnc(S/C=C/c2ccccc2)[nH]1,66*,7
CCc1nc(N2CCOCC2)c(C#N)c2c1CCCC2,-3,10
CCOCc1nc(N)[nH]c(=O)c1Cc1ccc(OC(C)C)cc1,9,17
CCS(=O)(=O)N1CCCC(C(=O)NCCN(C)Cc2ccccc2)C1 (stereo not drawn),62*,11
O=C(CCCc1ccccc1)Nc1cccc2c1CCCC2,13,0
Cc1ccc(-c2nc3cc(C)ccc3o2)cc1,15,2
